Assay outcomes as filed in PubChem.
Sampled rows, rich in hits. Any-hit rate of the full collection: about 1%.
UPR CHOP act: apoptotic UPR (CHOP) activation; CHO-CHOP luciferase reporter, luminescence; percent of tunicamycin response over DMSO baseline; actives 0.34% (n = 330,000); activation, % at 10 µM;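 active = at 10 µM dose, activation of 40% or more, normalized to positive control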
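Material: CHO-CHOP cells, stable luciferase reporter of PERK-eIF2a-CHOP signalling; quantity: 500 reporter cells seeded per well; buffer or medium: F12 medium containing 10% fetal bovine serum; compound: one dose, 10 µM in 0.5% DMSO; incubation: 6 h compound treatment, 37 °C; measured by: Steady-Glo luciferase luminescence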
XBP1 UPR activ: activators of adaptive arm of unfolded protein response (XBP1); CHO-XBP1 luciferase reporter, IRE1-XBP1 UPR activation, luminescence; percent of tunicamycin response, DMSO as zero; activation, % at 20 µM; actives 0.33% (n = 330,000); AID 463104;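 active = versus positive control, 20 µM dose yields 30% or more activation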
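assay system = CHO-XBP1 luciferase reporter cells | amount = 1000 cells/well | buffer or medium = F12 plus 10% FBS | compound dosing = single point, 20 µM final compound, 1% DMSO | incubation = 16-18 h cell attachment at 37 °C, then 6 h compound exposure | detection = Steady-Glo luminescence read | controls = tunicamycin 10 µg/mL and vehicle-only wells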
T cell HTS: T cell immune modulation candidate; 2C CD8+ T cell-vesicle binding, flow cytometry; active compounds read low; response (vesicle binding), % at 7 µM; actives 0.068% (n = 330,000); AID 2052;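 active = response, share of CD8 T cells binding vesicles, and their 90th percentile fluorescence all below set limits, cut at about 80% in these data, passing the limit was not always enough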;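 also: values below 100% mean blocked vesicle binding to the CD8+ T cells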
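System: murine 2C transgenic CD8+ T lymphocytes; also added: QL9-loaded Drosophila micro-vesicles; times: binding 1.5 h at 37 °C; measured by: flow cytometry, PE anti-B7-1 (FL2) versus Alexa647 anti-CD8 (FL8), PFA-fixed; control set: Peptide-free naked vesicles (low) and QL9 vesicles with 0.7% DMSO vehicle (high)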
Beta2AR agonist: human beta-2 adrenergic receptor agonism by FAP; P07550; Am2.2-beta2AR cells, FAP receptor internalization, flow cytometry; response, % (concentration not given with the values); actives 0.43% (n = 340,000); AID 504454;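 active = response above a set limit, near 3 SD of response in nonfluorescent compounds, cut at about 42% in these data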
Target sequence (P07550 whole entry, looked up): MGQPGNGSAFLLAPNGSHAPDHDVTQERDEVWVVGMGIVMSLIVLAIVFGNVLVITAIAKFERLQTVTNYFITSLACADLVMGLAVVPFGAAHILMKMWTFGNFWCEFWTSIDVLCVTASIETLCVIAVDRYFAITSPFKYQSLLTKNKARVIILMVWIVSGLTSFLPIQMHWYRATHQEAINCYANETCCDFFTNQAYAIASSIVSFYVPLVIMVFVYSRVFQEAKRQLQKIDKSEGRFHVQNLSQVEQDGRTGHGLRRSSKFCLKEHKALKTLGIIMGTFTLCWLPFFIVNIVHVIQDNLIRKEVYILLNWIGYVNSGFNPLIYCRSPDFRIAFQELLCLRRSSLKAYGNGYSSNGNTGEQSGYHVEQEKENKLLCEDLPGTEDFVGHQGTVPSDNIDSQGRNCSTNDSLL
Of the large screens only hits and unclear results are named; the others gave an inactive call.

CN1CCCC1CCOC(C)(c1ccccc1)c1ccc(Cl)cc1 (configuration not stated)	none (no result: UPR CHOP act, XBP1 UPR activ, T cell HTS)
C=C1C(=O)O[C@@H]2C[C@@H](C)[C@@H]3C4OC4C(=O)[C@@]3(C)[C@@H](O)[C@H]12 (some centres not stated)	Beta2AR agonist 43
O=C1C(=O)c2ccccc2-c2ccccc21	Beta2AR agonist 103
Clc1ccc(-c2nc3ccc(Cl)cn3c2CN2CCOCC2)cc1	none
Cc1nc2c(=O)n(C)c(=O)nc-2n(C)n1	Beta2AR agonist 64
CCCC(C)C1(CC)C(=O)NC(=O)N=C1N (configuration not stated)	none
COc1ccc(NC(c2ccccc2F)P(=O)(Oc2ccccc2)Oc2ccccc2)cc1 (configuration not stated)	none
Cc1cccc(N2C(=O)NC(=O)/C(=C\C=C\c3ccco3)C2=O)c1	Beta2AR agonist 69
CCOP(=O)(OCC)C(NC(=O)Cc1ccccc1)C(Cl)(Cl)Cl (configuration not stated)	none
CC(ON1CC1(C(F)(F)F)C(F)(F)F)(C(N)=O)C(N)=O (configuration not stated)	none
O=C1NC(=O)C(=Cc2ccc(-c3ccc(F)cc3O)o2)C(=O)N1	Beta2AR agonist 42
Cc1cc(C)cc(N2C(=O)NC(=O)/C(=C/c3cccn3-c3ccc(Cl)cc3)C2=O)c1	UPR CHOP act 99
Cn1c(N2CCNCC2)nc2ccccc21	none
COc1ccc(-c2nc3ccccc3c(=O)n2-c2ccc(OC)cc2)cc1	none
Cc1ccc(/C=C2/C(=O)NC(=O)N(Cc3ccc(F)cc3)C2=O)o1	none (no result: Beta2AR agonist)
Cc1ccsc1/C=C1\C(=O)NC(=S)N(C)C1=O	UPR CHOP act 176, Beta2AR agonist 55
CC1CN=C(Nc2ccc(F)cc2)S1 (configuration not stated)	none
Cc1ccc(/C=C2\C(=O)NC(=O)N(Cc3ccccc3Cl)C2=O)o1	Beta2AR agonist 59
Cc1cc(N(CCCl)CCCl)ccc1C=NNC(=O)Cc1cc(=O)oc2cc(O)ccc12	none (no result: UPR CHOP act, XBP1 UPR activ, T cell HTS)
O=C1NC(=S)NC(=O)C1=Cc1ccc(OCC(=O)N2CCCC2)cc1	none
CC(C)(C)n1cccc1/C=C1\C(=O)NC(=O)N(c2ccccc2)C1=O	none
COC(=O)C1=C(C(=O)OC)SC2(S1)C(C(=O)OC)=C(C(=O)OC)Sc1c2ssc1=O	Beta2AR agonist 58 (no result: UPR CHOP act, XBP1 UPR activ, T cell HTS)
CCCCn1c(=O)c(C(=O)NCc2ccccc2)c(O)c2ccccc21	none
CCn1nc(-c2ccccc2)nc2c(=O)n(C)c(=O)nc1-2	Beta2AR agonist 69
CC(=O)N1CCC(N2CCCC(C(=O)c3cccc(Cl)c3)C2)CC1 (configuration not stated)	none
C=CCN1C(=O)NC(=O)/C(=C/C=C/c2ccccc2)C1=O	Beta2AR agonist 75 (no result: UPR CHOP act, XBP1 UPR activ, T cell HTS)
C=C1C(=O)O[C@@H]2C[C@@H](C)[C@@H]3C=CC(=O)[C@@]3(C)[C@@H](OC(=O)CC(=O)O[C@H]3[C@@H]4C(=C)C(=O)O[C@@H]4C[C@@H](C)[C@@H]4C=CC(=O)[C@]43C)[C@H]12	Beta2AR agonist 48
Cc1cc([N+](=O)[O-])c(Cl)cc1NC(=O)C(C)C	none
O=C1/C(=C\c2ccc(Cl)c(Cl)c2)N2CCC1CC2	none
Cc1ccc(N2C(=O)NC(=O)/C(=C\C=C\c3ccco3)C2=O)cc1	Beta2AR agonist 69
O=C1NC(=O)C(=Cc2ccc(-c3ccc(S(=O)(=O)N4CCOCC4)cc3)o2)C(=O)N1	none
O=C1NC(=O)N(Cc2ccco2)C(=O)/C1=C/C=C/c1ccco1	Beta2AR agonist 85
C[C@H]1CCC/C=C/C2C[C@H](O)CC2[C@H](O)/C=C/C(=O)O1 (some centres not stated)	UPR CHOP act 107
CC(C)c1oc(=O)cc2c1[C@@H](O)[C@H]1OC(=O)[C@@]3(C)C[C@@H](O)[C@@H](O)[C@@]2(C)C13 (some centres not stated)	Beta2AR agonist 75
CC1=CC(C)CC(C)OC(=O)CC(c2ccc(O)cc2)NC(=O)C(Cc2c(Br)[nH]c3ccccc23)N(C)C(=O)C(C)NC(=O)C(C)C1 (configuration not stated)	Beta2AR agonist 50 (no result: UPR CHOP act, XBP1 UPR activ, T cell HTS)
CCCCn1c(=O)c(C(=O)NCc2ccncc2)c(O)c2ccccc21	T cell HTS 78
COC(=O)CSC1=NN1c1cc(C)nc(N)n1	none
CCN(CCCl)c1cc(CN(C)C)cc(NC(=O)c2ccc(C(=O)Nc3cc(CN(C)C)cc(N(CC)CCCl)c3)cc2)c1	Beta2AR agonist 47 (no result: UPR CHOP act, XBP1 UPR activ, T cell HTS)
O=[N+]([O-])c1ccc(Cl)c([N+](=O)[O-])c1	Beta2AR agonist 59
CC(C)(O)/C=C/C(=O)C(C)(O)C1C(O)CC2(C)C3CC=C4C(C=C(O)C(=O)C4(C)C)C3(C)C(=O)CC12C (configuration not stated)	Beta2AR agonist 42 (no result: UPR CHOP act, XBP1 UPR activ, T cell HTS)
CN1C(=O)/C(=C/C=C/c2ccco2)C(=O)NC1=S	Beta2AR agonist 58
COc1cc(C=C2C(=O)NC(=O)NC2=O)ccc1OS(=O)(=O)c1ccccc1[N+](=O)[O-]	none
CC(C)c1oc(=O)cc2c1[C@@H](O)[C@H]1OC(=O)[C@@]3(C)CC[C@@H](O)[C@@]2(C)C13 (some centres not stated)	Beta2AR agonist 84
COC(=O)C1=C(c2ccc(F)cc2OCc2ccccc2)C[C@@H]2CC[C@H]1N2C(=O)N1CCC(O)(c2ccc(Cl)cc2)CC1	none
Cc1ccc(/C=C2\C(=O)NC(=S)N(c3cccc(F)c3)C2=O)o1	Beta2AR agonist 50
O=C1NC(=O)N(c2ccc3c(c2)OCO3)C(=O)/C1=C/c1cccs1	Beta2AR agonist 45
CC(=O)OC(C)(C)/C=C/C(=O)[C@](C)(O)C1[C@H](O)C[C@@]2(C)C3CC=C4C(C[C@H](O)C(=O)C4(C)C)[C@]3(C)C(=O)C[C@]12C (some centres not stated)	Beta2AR agonist 66
CCOC(=O)CC(NC(=O)C(Cc1ccc(N(CCCl)CCCl)cc1)NC(C)=O)C(=O)OCC (configuration not stated)	T cell HTS 33
CC(=O)NC(Cc1ccc(N(CCCl)CCCl)cc1)C(=O)NC(C(=O)O)C(C)C (configuration not stated)	none
O=C(Cc1ccccc1)N1CCN(Cc2ccccc2Cl)CC1	none
COc1ccc(Cl)cc1N=Cc1c(O)n(C)c(=O)n(C)c1=O	Beta2AR agonist 57
COC(=O)C1=C(c2ccc3ccccc3c2)C[C@@H]2CC[C@H]1N2C(=O)NCC1CC1	none
NP(=O)(Oc1ccc(Cl)cc1)Oc1ccc(Cl)cc1	none
CNc1cc(Cl)c2nonc2c1[N+](=O)[O-]	Beta2AR agonist 106 (no result: UPR CHOP act, XBP1 UPR activ, T cell HTS)
Cc1ccc(N2C(=O)NC(=O)/C(=C\C=C\c3ccco3)C2=O)cc1C	Beta2AR agonist 60 (no result: UPR CHOP act, XBP1 UPR activ)
Cc1cccc(N2C(=O)NC(=O)/C(=C/c3ccc([N+](=O)[O-])o3)C2=O)c1	none (no result: UPR CHOP act, XBP1 UPR activ, Beta2AR agonist)
COP(=O)(Cc1ccc(C#N)o1)OC	none
